This is an account of results in PubChem BioAssay AID1656 (Sanford-Burnham Center for Chemical Genomics, 2009).

The campaign covered roughly 240,000 compounds. About 950 (0.4%) were called active. This is one part of a sample in which actives are shown more often than they occur.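 How the source made its calls: active means lipid droplet intensity inhibited by at least 50%, with more than 500 cells counted; inconclusive means wells with under 300 cells, treated as cytotoxic; inactive means the rest.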

The assay in a line: inhibitors of hepatocyte lipid droplet formation, primary screen, imaging, high-throughput imaging, BODIPY stain (AID 1656).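 On cell count: cells counted across two imaged fields per well.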 To be noted: AML12 mouse hepatocytes, oleate lipid droplets, at 6.5 µM; cell count: measured here: cell count, cytotoxicity flag; inhibition: stronger effect = higher value. The essentials: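 Test system: AML12 hepatocytes (mouse); reagent: oleate loading, 100 µM; dosing: one dose, 6.5 µM compound; incubation: overnight exposure; signal: fluorescence imaging, 20x objective, two fields per well; read-out basis: % inhibition of corrected integrated BODIPY droplet signal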
As to `CCOC(=O)CC1(NC(=O)c2cc(COc3cncc(Cl)c3)on2)CCCCC1`, the cell count amounted to 665 cells and the inhibition was 11.8% (inactive).
For `CCn1c(=S)sc2c(=O)n(CC(=O)Nc3cccc(Br)c3)c(C)nc21` the same measures were 740 cells and 8.5% (inactive).
For `CC(C)c1nc(SCC(=O)Nc2cccc(C(=O)O)c2)c2c3c(sc2n1)CCCC3` the same measures were 835 cells and -26% (inactive).
On to `COc1cccc(NC(=O)CN(C)C(=O)c2ccccc2CCc2ccccc2)c1`, for which the cell count was 836 cells and the inhibition was -9.7% (inactive).
For `Cc1ccc(-n2nc3c(=O)n(C(C)C(=O)NCc4ccc5c(c4)OCO5)nc(C)c3c2C)cc1` (configuration not stated) the same measures were 665 cells and 15.4% (inactive).
For `COc1cccc(C(=O)N/N=C(\C)c2cccc(NC(=O)c3ccc(F)cc3)c2)c1OC`, in that order: 678 cells and -6.8% (inactive).
Take `CN(C(=O)c1cc2c(=O)n3ccccc3nc2s1)C1CCCCC1`: the cell count turned out to be 654 cells and the inhibition is -14.1% (inactive).
As for `CN(CC1CCCO1)S(=O)(=O)c1ccc(C(=O)Nc2ccc(F)cc2)cc1` (configuration not stated), the cell count was 687 cells and the inhibition was -1.2% (inactive).
Consider `COc1cc2c(cc1OC)CN(C(=O)c1cc(S(=O)(=O)N3CCCCC3)ccc1Cl)CC2`, for which the cell count came to 813 cells and the inhibition was -18.7% (inactive).
For `CCCN(CCC)c1ccc(C(O)c2nnc(-c3ccccc3)o2)cc1` (configuration not stated), in that order: 691 cells and 69.3% (active).
On to `CC(C)=CCCC(C)CN1CCC(n2nccc2NC(=O)c2ccccc2)CC1` (configuration not stated), for which the cell count is 722 cells and the inhibition was 2.9% (inactive).
In the case of `Cc1cc(-n2nc(C)cc2C)n2nc(C)c(-c3ccccc3)c2n1`, the cell count turned out to be 801 cells and the inhibition was 10% (inactive).
For `CN(CC1CCCO1)S(=O)(=O)c1ccc(C(=O)Nc2ccc([N+](=O)[O-])cc2)cc1` (configuration not stated) the same measures were 854 cells and 0.6% (inactive).
For `COc1ccc(Cl)cc1NC(=O)CN(C)C(=O)CCCc1c[nH]c2ccccc12` the same measures were 812 cells and 53.5% (active).
On to `Cc1ccc(Nc2cc(C)nc3c(C)ccc([N+](=O)[O-])c23)cc1`, for which the cell count was 674 cells and the inhibition is 57.6% (active).
For `CCc1ccc(C(CNc2nc(C(F)(F)F)nc3ccccc23)N(C)C)cc1` (configuration not stated), in that order: 654 cells and -18.7% (inactive).
For `CCC(C)(C)NC(=O)C(c1ccc(OC)cc1)N(C(=O)CCC(=O)Nc1cc(C)on1)c1ccc(OC)cc1OC` (configuration not stated), in that order: 774 cells and 2.5% (inactive).
For `O=C(c1ccccc1)N1CCC(CC2CC(c3ccc(Cl)cc3)=NO2)(C(=O)NCC2CCCCC2)CC1` (configuration not stated), in that order: 817 cells and -15.1% (inactive).
With `O=c1[nH]cccc1-c1nc2ccccc2n1Cc1ccc(Cl)cc1`, the cell count turned out to be 844 cells and the inhibition is 10.1% (inactive).
On to `C(=N\N1CCN(c2ccccn2)CC1)/C1=C(N2CCOCC2)C(=C/c2ccccc2)/CC1`, for which the cell count turned out to be 680 cells and the inhibition was -4.6% (inactive).
For `CCn1c(SCc2cccc(C(=O)O)c2)nnc1-c1ccc(Cl)cc1`, in that order: 802 cells and 11.8% (inactive).
For `CCOC(=O)C1=C(CC)OC(N)=C(C#N)C1c1ccc(F)cc1F` (configuration not stated) the same measures were 769 cells and 70.2% (active).
For `CC1CCN(c2nc3c(c(=O)[nH]c(=O)n3C)n2CCCc2ccccc2)CC1`, in that order: 572 cells and -14.6% (inactive).
Regarding `CC(Nc1nc(C(F)(F)F)nc2ccccc12)c1cccs1` (configuration not stated), the cell count turned out to be 808 cells and the inhibition is -12.3% (inactive).
As to `Cc1ccc(Nc2ccc(C(N)=O)cc2[N+](=O)[O-])cc1`, the cell count was determined as 630 cells and the inhibition is -6.1% (inactive).
Take `CC1(C)CC(=O)C(N=Nc2c(F)cccc2F)=C(O)C1`: the cell count was found to be 713 cells and the inhibition is 8.6% (inactive).

Usually inhibition stands for the drop in the measured response relative to a control, in per cent.
